pIC50: −log10 of the molar value.
Experiments:
[1] = Immunosuppressive activity in human RPMI1788 cells cocultured with human PBMC assessed as inhibition of [3H]thymidine incorporation at 10 uM incubated for 6 days prior to [3H]thymidine addition measured after 18 hrs by liquid scintillation counting; type: functional; settings: RPMI-1788
Procedure, shortened: (§1)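 Effector PBMCs from heparinized healthy-donor blood were isolated over Lymphoprep and held at 1.2 × 10⁶ cells/mL in RPMI-1640 with 10% heat-inactivated FCS. Mitomycin-treated stimulator cells were at 0.45 × 10⁶ cells/mL. Cells were mixed with diluted compound and cultured at 37 °C, 5% CO₂. (methyl-³H)thymidine was added for the final 18 h, and filter-harvested cpm were counted by scintillation. Compounds were screened at one concentration, then dose-response IC₅₀ was determined. Values are means of two independent experiments.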

[2] = Cytotoxicity against human Jurkat T cells after 48 hrs by WST1 assay; type: cell-based
Procedure, shortened: (§2)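 Jurkat T cells were seeded at 5.10⁴ cells per well and exposed to serial compound dilutions for 48 h at 37 °C and 5% CO₂. Part of the medium was removed, WST-1 tetrazolium salt was added, and cells were incubated further. Absorbance was read at 450 nm. Results are % cytotoxicity at each concentration, with CC₅₀ calculated.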

[3] = Immunosuppressive activity in human RPMI1788 cells cocultured with human PBMC assessed as inhibition of [3H]thymidine incorporation incubated for 6 days prior to [3H]thymidine addition measured after 18 hrs by liquid scintillation counting; type: functional, cell-based; settings: RPMI-1788; procedure, shortened: as §1
[4] = Growth inhibition of human Jurkat T cells at 10 uM after 48 hrs by WST1 assay; type: cell-based; procedure, shortened: as §2
[5] = test system: Serine/threonine-protein kinase B-raf (Homo sapiens), P15056 [V600E]; assay: Binding affinity to BRAF V600E mutant (unknown origin) at 10 uM relative to control
[6] = target: Ribosomal protein S6 kinase alpha-6 (Homo sapiens) (UniProt Q9UK32); assay: Binding affinity to RSK4 (unknown origin) at 10 uM relative to control
[7] = target: T1, Inhibitor of nuclear factor kappa-B kinase subunit beta (Homo sapiens) (UniProt O14920); assay: Binding affinity to IKKbeta (unknown origin) at 10 uM relative to control
T1 sequence (whole entry): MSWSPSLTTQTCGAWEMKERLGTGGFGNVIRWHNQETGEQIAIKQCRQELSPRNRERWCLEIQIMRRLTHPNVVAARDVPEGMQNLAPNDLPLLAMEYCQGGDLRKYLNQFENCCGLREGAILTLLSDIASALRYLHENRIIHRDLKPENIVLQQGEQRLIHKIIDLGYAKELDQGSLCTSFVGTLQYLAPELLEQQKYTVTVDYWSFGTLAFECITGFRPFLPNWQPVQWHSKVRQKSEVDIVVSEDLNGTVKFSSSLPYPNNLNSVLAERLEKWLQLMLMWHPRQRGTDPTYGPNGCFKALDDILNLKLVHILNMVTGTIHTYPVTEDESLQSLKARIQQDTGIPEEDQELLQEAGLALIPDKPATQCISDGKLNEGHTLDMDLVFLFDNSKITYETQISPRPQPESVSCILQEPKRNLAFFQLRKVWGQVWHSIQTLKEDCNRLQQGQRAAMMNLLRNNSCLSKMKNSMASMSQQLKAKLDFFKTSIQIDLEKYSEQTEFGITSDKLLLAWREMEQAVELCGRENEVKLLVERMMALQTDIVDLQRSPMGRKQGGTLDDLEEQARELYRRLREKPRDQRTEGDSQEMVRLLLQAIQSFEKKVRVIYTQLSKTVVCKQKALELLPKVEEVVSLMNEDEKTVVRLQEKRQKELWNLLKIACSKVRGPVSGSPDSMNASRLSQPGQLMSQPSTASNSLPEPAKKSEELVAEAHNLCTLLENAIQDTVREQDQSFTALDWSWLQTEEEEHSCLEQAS

[8] = target: T2, Receptor-interacting serine/threonine-protein kinase 4 (Homo sapiens) (UniProt P57078); assay: Binding affinity to RIPK4 (unknown origin) at 10 uM relative to control
T2 sequence (whole entry): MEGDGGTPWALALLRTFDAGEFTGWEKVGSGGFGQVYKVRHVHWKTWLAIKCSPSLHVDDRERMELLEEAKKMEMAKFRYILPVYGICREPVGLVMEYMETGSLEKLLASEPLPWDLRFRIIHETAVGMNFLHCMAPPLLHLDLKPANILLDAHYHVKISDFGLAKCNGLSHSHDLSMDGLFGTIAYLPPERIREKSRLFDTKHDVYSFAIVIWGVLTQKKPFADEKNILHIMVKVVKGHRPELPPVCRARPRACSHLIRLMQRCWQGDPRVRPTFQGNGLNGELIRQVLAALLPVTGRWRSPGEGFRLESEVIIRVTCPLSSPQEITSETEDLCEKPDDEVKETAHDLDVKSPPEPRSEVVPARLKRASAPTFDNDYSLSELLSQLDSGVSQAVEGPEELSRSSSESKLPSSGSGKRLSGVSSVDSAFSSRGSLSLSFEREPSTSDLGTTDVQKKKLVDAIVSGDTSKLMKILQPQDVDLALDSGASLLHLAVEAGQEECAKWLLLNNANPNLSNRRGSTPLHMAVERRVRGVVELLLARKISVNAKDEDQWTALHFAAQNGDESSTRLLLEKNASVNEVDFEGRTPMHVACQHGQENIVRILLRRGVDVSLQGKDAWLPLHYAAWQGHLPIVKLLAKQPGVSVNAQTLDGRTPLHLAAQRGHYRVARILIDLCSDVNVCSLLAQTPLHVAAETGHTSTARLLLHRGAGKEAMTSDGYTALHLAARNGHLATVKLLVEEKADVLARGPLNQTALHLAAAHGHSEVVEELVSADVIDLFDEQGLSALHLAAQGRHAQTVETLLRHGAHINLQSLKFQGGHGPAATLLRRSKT

[9] = target: Serine/threonine-protein kinase B-raf (Homo sapiens) (UniProt P15056); assay: Binding affinity to BRAF (unknown origin) at 10 uM relative to control
[10] = target: Serine/threonine-protein kinase mTOR (Homo sapiens) (UniProt P42345); assay: Inhibition of mTOR (unknown origin) at 10 uM
[11] = target: T3, Inhibitor of nuclear factor kappa-B kinase subunit alpha (Homo sapiens) (UniProt O15111); assay: Binding affinity to IKKalpha (unknown origin) at 10 uM relative to control
T3 sequence (whole entry): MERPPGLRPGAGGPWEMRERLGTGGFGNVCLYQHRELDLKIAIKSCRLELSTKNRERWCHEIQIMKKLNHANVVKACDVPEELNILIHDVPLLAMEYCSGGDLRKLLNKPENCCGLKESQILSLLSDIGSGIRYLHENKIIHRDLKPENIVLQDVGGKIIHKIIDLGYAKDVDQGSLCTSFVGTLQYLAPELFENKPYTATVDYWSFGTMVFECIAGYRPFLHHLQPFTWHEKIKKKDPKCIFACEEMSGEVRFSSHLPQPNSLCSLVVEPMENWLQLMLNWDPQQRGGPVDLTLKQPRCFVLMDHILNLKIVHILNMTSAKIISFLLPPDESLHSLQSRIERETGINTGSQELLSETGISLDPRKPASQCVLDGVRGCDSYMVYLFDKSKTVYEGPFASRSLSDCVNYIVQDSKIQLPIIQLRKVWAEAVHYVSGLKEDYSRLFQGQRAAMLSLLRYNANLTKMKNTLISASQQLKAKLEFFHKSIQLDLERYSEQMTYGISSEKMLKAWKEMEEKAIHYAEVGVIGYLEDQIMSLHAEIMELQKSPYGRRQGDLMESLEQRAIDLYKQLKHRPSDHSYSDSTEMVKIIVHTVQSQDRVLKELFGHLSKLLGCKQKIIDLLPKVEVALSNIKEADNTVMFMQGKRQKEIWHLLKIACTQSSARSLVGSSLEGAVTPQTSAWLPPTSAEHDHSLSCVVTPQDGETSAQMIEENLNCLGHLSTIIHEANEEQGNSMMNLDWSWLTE

[12] = target: Serine/threonine-protein kinase 10 (Homo sapiens) (UniProt O94804); assay: Binding affinity to LOK (unknown origin) at 10 uM relative to control
[13] = target: Tyrosine-protein kinase JAK1 (Homo sapiens) (UniProt P23458); assay: Binding affinity to JAK1 (unknown origin) at 10 uM relative to control
Sequence of Tyrosine-protein kinase JAK1 (Homo sapiens) (P23458 whole entry): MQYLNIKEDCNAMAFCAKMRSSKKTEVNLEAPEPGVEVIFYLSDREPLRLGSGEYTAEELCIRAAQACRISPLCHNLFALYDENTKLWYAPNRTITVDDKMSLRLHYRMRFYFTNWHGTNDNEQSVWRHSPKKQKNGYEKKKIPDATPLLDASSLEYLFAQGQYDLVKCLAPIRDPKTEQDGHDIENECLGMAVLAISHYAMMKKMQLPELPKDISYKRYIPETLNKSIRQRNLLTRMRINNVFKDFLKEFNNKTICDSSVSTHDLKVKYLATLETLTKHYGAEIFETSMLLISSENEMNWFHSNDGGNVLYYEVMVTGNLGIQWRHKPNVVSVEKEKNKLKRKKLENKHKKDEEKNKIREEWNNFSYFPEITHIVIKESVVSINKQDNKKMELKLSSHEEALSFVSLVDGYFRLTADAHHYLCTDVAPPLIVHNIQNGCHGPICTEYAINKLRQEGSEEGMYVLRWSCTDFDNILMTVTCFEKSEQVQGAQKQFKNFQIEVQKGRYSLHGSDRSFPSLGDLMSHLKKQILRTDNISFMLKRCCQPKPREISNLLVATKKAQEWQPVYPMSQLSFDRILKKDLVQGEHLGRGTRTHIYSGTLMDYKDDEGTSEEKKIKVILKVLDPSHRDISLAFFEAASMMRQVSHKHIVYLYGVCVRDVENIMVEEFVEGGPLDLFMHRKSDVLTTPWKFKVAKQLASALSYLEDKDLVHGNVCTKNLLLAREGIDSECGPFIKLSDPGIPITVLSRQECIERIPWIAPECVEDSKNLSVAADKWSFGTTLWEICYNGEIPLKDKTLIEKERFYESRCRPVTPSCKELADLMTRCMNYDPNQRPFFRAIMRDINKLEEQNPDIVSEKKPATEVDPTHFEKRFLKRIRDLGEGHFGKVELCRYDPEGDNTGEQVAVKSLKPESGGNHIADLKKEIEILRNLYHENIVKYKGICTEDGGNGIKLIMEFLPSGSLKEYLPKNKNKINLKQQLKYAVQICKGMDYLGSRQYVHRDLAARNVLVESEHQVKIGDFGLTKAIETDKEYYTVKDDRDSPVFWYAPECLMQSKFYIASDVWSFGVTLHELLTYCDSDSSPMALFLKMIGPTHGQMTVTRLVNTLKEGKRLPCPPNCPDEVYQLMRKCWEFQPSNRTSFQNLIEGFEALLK

Sequence of Serine/threonine-protein kinase B-raf (Homo sapiens) (P15056 whole entry): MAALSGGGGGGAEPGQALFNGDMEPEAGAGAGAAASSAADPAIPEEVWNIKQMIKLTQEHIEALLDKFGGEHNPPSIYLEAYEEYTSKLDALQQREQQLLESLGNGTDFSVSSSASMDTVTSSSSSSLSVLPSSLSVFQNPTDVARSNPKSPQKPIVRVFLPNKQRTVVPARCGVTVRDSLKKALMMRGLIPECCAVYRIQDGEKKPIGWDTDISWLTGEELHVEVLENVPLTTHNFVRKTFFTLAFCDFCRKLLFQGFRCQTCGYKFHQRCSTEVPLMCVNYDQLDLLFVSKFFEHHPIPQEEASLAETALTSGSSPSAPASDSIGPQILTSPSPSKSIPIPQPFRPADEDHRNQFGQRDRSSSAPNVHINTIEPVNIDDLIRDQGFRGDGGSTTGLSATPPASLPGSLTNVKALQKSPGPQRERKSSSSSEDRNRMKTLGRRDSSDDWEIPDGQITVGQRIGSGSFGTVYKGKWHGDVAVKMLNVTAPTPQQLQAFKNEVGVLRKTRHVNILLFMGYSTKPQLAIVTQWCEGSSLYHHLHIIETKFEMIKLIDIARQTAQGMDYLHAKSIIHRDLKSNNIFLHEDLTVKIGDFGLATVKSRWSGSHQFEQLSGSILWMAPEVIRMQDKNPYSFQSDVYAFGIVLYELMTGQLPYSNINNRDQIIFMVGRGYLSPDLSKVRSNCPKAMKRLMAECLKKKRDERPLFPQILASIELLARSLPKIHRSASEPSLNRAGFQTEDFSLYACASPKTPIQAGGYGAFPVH
Sequence of Serine/threonine-protein kinase B-raf (Homo sapiens), P15056 [V600E] (P15056 whole entry V600E): as the sequence (P15056 whole entry) above, with V600E counted along it
Sequence of Serine/threonine-protein kinase 10 (Homo sapiens) (O94804 whole entry, looked up): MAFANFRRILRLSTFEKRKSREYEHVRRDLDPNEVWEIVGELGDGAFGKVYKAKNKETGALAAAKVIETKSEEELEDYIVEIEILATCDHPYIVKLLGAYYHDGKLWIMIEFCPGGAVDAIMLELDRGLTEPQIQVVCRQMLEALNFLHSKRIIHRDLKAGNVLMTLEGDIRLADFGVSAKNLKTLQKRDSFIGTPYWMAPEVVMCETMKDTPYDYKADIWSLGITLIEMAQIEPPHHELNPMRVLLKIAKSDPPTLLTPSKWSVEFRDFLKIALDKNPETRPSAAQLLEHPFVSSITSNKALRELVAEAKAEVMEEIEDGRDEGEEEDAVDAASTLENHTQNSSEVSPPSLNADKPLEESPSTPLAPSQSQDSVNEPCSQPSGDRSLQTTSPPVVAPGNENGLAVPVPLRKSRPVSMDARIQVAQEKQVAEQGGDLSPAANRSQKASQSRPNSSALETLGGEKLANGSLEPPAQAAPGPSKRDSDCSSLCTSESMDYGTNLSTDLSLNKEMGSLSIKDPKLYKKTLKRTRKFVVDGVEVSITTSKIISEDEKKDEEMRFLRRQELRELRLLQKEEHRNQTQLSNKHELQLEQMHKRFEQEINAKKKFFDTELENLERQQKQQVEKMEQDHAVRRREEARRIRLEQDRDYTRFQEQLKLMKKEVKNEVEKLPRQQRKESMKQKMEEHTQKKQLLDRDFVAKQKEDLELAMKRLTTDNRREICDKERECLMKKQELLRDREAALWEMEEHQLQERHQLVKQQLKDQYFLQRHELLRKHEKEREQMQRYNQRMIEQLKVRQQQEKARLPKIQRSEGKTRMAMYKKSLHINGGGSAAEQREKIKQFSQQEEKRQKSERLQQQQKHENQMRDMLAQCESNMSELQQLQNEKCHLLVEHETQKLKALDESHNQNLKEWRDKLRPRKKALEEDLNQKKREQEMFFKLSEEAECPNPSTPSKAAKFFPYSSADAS
Sequence of Ribosomal protein S6 kinase alpha-6 (Homo sapiens) (Q9UK32 whole entry): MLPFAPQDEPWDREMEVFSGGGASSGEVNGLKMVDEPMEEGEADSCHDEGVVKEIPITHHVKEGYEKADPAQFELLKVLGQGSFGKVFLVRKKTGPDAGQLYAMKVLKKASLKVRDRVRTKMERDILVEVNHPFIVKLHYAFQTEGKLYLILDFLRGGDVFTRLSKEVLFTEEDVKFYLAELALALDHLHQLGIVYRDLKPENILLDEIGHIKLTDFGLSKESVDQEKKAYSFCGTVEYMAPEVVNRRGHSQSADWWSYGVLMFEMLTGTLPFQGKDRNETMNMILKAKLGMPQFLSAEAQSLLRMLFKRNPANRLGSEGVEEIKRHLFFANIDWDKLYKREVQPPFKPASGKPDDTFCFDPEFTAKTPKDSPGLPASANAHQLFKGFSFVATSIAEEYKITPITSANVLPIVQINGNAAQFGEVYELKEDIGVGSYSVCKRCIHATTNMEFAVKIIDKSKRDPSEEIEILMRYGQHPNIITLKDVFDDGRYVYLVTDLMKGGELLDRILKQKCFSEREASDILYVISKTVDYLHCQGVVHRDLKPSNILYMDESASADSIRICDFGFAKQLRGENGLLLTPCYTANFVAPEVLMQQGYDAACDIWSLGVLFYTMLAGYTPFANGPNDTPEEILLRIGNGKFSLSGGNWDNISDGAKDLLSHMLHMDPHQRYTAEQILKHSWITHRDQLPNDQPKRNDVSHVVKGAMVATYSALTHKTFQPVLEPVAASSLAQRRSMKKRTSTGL

pIC50 [3]	SMILES	inhibition at 10 µM [1] [%]	CC50 at 48 h [2] [µM]	inhibition at 48 h, 10 µM [4] [%]	other results
5.41	COc1ccc(-c2nc(SCCc3ccccc3)nc(N3CCOCC3)c2C#N)cc1	62	> 10	9	–
5.08	N#Cc1c(-c2ccc(Cl)cc2)nc(SCc2ccccc2)nc1N1CCOCC1	63	> 10	5	–
5.80	COc1ccc(-c2nc(SCc3ccccc3)nc(N3CCOCC3)c2C#N)cc1	90	> 10	10	Activity [5]: 28%; Activity [6]: 35%; Activity [7]: 48%; Activity [8]: 43%; Activity [9]: 34%; inhibition [10]: 10%; Activity [11]: 44%; Activity [12]: 45%; Activity [13]: 39%
5.01	N#Cc1c(-c2ccc(Cl)cc2)nc(SCc2ccccc2)nc1N1CCC(C(=O)c2ccccc2)CC1	55	> 10	6	–
5.30	COc1ccc(-c2nc(SCc3ccccc3)nc(NCc3cccs3)c2C#N)cc1	65	> 10	13	–
5.21	N#Cc1c(-c2ccccc2)nc(Nc2ccc(Cl)cc2)nc1N1CCCCC1	70	> 10	9	–
5.28	CCCCCCSc1nc(-c2ccc(OC)cc2)c(C#N)c(N2CCOCC2)n1	69	> 10	13	–
5.31	COc1ccc(-c2nc(SC)nc(N3CCOCC3)c2C#N)cc1	80	> 10	6	–
5.64	CCCCSc1nc(-c2ccc(OC)cc2)c(C#N)c(N2CCOCC2)n1	67	> 10	13	–
5.19	N#Cc1c(-c2ccc(Cl)cc2)nc(SCc2ccccc2)nc1N1CCC(C(N)=O)CC1	57	> 10	19	–
5.19	N#Cc1c(NC2CCCCC2)nc(SCc2ccccc2)nc1-c1ccc(Cl)cc1	56	> 10	0	–
5.37	Cc1ccc(Nc2nc(-c3ccccc3)c(C#N)c(N3CCCCC3)n2)cc1	88	> 10	10	–
5.26	N#Cc1c(-c2cccc(Cl)c2)nc(SCc2ccccc2)nc1N1CCOCC1	80	> 10	15	–
< 5.00	COc1ccc(-c2nc(SCc3ccccc3)nc(N3CCC(c4ccccc4)CC3)c2C#N)cc1	31	–	–	–
< 5.00	N#Cc1c(-c2ccccc2)nc(Nc2ccc(Cl)cc2)[nH]c1=O	0	–	–	–
5.31	COc1ccc(-c2nc(SCc3ccccc3)nc(N3CCC(C(N)=O)CC3)c2C#N)cc1	73	> 10	12	–
5.68	COc1ccc(-c2nc(SCc3ccccc3)nc(N3CCC(C(=O)c4ccccc4)CC3)c2C#N)cc1	63	> 10	2	–
< 5.00	N#Cc1c(-c2ccc(Cl)cc2)nc(Nc2ccc(Cl)cc2)[nH]c1=O	18	–	–	–
< 5.00	Cc1ccc(Nc2nc(-c3ccccc3)c(C#N)c(=O)[nH]2)cc1	11	–	–	–
5.60	COc1ccc(-c2nc(SCc3ccccc3)nc(NCc3ccccc3)c2C#N)cc1	73	> 10	5	–
5.47	C=CCSc1nc(-c2ccc(OC)cc2)c(C#N)c(N2CCOCC2)n1	82	> 10	5	–
< 5.00	N#Cc1c(-c2ccc(Cl)cc2)nc(Nc2cccc(F)c2)[nH]c1=O	0	–	–	–
< 5.00	CCc1cccc(Nc2nc(-c3ccc(Cl)cc3)c(C#N)c(=O)[nH]2)c1	33	–	–	–
< 5.00	N#Cc1c(-c2ccc(Cl)cc2)nc(SCc2ccccc2)nc1N1CCCC(C(N)=O)C1 (stereo not drawn)	64	–	–	–
< 5.00	N#Cc1c(-c2ccc(Cl)cc2)nc(SCc2ccccc2)n(Cc2ccccc2)c1=O	14	–	–	–
